Measured values as given in ChEMBL document CHEMBL1144441, “Identification of a novel cardenolide (2''-oxovoruscharin) from Calotropis procera and the hemisynthesis of novel derivatives displaying potent in vitro antitumor activities and high in vivo tolerance: structure-activity relationship analyses” (J Med Chem, 2005).

Key:
[1] = test system: PANC-1; test: In vitro cytotoxic activity against human Panc-1 cancer cell lines after 3 days of culture; format: functional
Outline: (§1)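 MTT overall-growth panel across 57 human cancer lines. Cells were plated for 24 h at 10 000–40 000 cells/mL, depending on cell type. Drugs were given at nine concentrations, 10^-9 to 10^-5 M in semilog steps, for 3 days. Absorbance was read at 570 nm with a 630 nm reference, in sextuplicate. Surviving cells are expressed as % of untreated control (100%).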

[2] = In vitro cytotoxic activity against human SW1783 cancer cell lines after 3 days of culture; format: functional
Outline: (§2)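 Human cancer cell lines, seeded 10 000–40 000 cells/mL and plated for 24 h, then exposed 72 h to nine drug concentrations from 10^-9 to 10^-5 M in semilog steps. Overall growth read by MTT reduction to formazan, absorbance at 570 nm (reference 630 nm). Sextuplicate wells; IC50 is the concentration reducing overall growth by 50% versus untreated control.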

[3] = test system: T-24; test: In vitro cytotoxic activity against human T24 cancer cell lines after 3 days of culture; format: functional; outline: as §2
[4] = In vitro cytotoxic activity against human SW1088 cancer cell lines after 3 days of culture; format: functional; outline: as §2
[5] = In vitro cytotoxic activity against human Capan-2 cancer cell lines after 3 days of culture; format: functional; outline: as §1
[6] = In vitro cytotoxic activity against human SK-UT-1B cancer cell lines after 3 days of culture; format: functional; outline: as §2
[7] = test system: CAKI-2; test: In vitro cytotoxic activity against human CAKI-2 cancer cell lines after 3 days of culture; format: functional; outline: as §1
[8] = In vitro cytotoxic activity against human Detroit 562 cancer cell lines after 3 days of culture; format: functional; outline: as §1
[9] = In vitro cytotoxic activity against human Hs 729 cancer cell lines after 3 days of culture; format: functional; outline: as §1
[10] = test system: SK-MEL-28; test: In vitro cytotoxic activity against human SKMEL-28 cancer cell lines after 3 days of culture; format: functional; outline: as §2
[11] = In vitro cytotoxic activity against human SK-LMS-1 cancer cell lines after 3 days of culture; format: functional; outline: as §1
[12] = test system: WiDr; test: In vitro cytotoxic activity against human WiDr cancer cell lines after 3 days of culture; format: functional; outline: as §2
[13] = test system: ACHN; test: In vitro cytotoxic activity against human ACHN cancer cell lines after 3 days of culture; format: functional; outline: as §1
[14] = In vitro cytotoxic activity against human […] cancer cell lines after 3 days of culture; format: functional; outline: as §1
[15] = test system: LoVo; test: In vitro cytotoxic activity against human LoVo cancer cell lines after 3 days of culture; format: functional; outline: as §1
[16] = In vitro cytotoxic activity against human G361 cancer cell lines after 3 days of culture; format: functional; outline: as §1
[17] = In vitro cytotoxic activity against human AL-12T cancer cell lines after 3 days of culture; format: functional; outline: as §1
[18] = test system: A-427; test: In vitro cytotoxic activity against human A427 cancer cell lines after 3 days of culture; format: functional; outline: as §1
[19] = test system: Mus musculus; test: Maximum tolerated dose after intraperitoneal administration in mouse (period of 28 days); format: functional
Outline: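 Healthy, non-tumour-bearing B6D2F1 mice given one acute intraperitoneal dose, three mice per dose group, doses 5, 10, 20, 40, 80, 120 and 160 mg/kg. Survival and body weight followed for 28 days after injection. MTD is the highest single dose causing no deaths over the period.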

[20] = In vitro cytotoxic activity against human Su.86.86 cancer cell lines after 3 days of culture; format: functional; outline: as §2
[21] = test system: A498; test: In vitro cytotoxic activity against human A-498 cancer cell lines after 3 days of culture; format: functional; outline: as §1
[22] = In vitro cytotoxic activity against human Hs 174.T cancer cell lines after 3 days of culture; format: functional; outline: as §1
[23] = test system: A204; test: In vitro cytotoxic activity against human A204 cancer cell lines after 3 days of culture; format: functional; outline: as §1
[24] = test system: LNCaP; test: In vitro cytotoxic activity against human LNCaP cancer cell lines after 3 days of culture; format: functional; outline: as §1
[25] = In vitro cytotoxic activity against human C32 cancer cell lines after 3 days of culture; format: functional; outline: as §1
[26] = test system: Malme-3M; test: In vitro cytotoxic activity against human MALME-3M cancer cell lines after 3 days of culture; format: functional; outline: as §1
[27] = test system: HCT-15; test: Concentration required for 50% growth inhibition of human HCT-15 cancer cell lines after 3 days of culture; format: functional, cell-based; settings: HCT-15, 72 h
Outline: (§3)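 MTT overall-growth assay on the five lines. Cells were plated for 24 h at 10 000–40 000 cells/mL, depending on cell type. Nine concentrations from 10^-9 to 10^-5 M in semilog steps were applied for 72 h. Formazan was read at 570 nm against a 630 nm reference, in sextuplicate. IC50 = concentration reducing overall growth by 50% versus untreated control.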

[28] = test system: HT-29; test: In vitro cytotoxic activity against human HT-29 cancer cell lines after 3 days of culture; format: functional; outline: as §1
[29] = test system: HCT-15; test: In vitro cytotoxic activity against human HCT-15 cancer cell lines after 3 days of culture; format: functional; outline: as §1
[30] = test system: ZR-75-1; test: In vitro cytotoxic activity against human ZR-75-1 cancer cell lines after 3 days of culture; format: functional; outline: as §2
[31] = test system: DU-145; test: In vitro cytotoxic activity against human DU145 cancer cell lines after 3 days of culture; format: functional; outline: as §1
[32] = test system: T98G; test: In vitro cytotoxic activity against human T98G cancer cell lines after 3 days of culture; format: functional; outline: as §2
[33] = test system: A549; test: In vitro cytotoxic activity against human A549 cancer cell lines after 3 days of culture; format: functional; outline: as §1
[34] = test system: MES-SA; test: In vitro cytotoxic activity against human MES-SA cancer cell lines after 3 days of culture; format: functional; outline: as §1
[35] = test system: U373 MG; test: Concentration required for 50% growth inhibition of human U373 cancer cell lines after 3 days of culture; format: functional, cell-based, U-373MG ATCC; settings: 72 h; outline: as §3
[36] = In vitro cytotoxic activity against human Hs 683 cancer cell lines after 3 days of culture; format: functional; outline: as §1
[37] = test system: FaDu; test: In vitro cytotoxic activity against human FaDu cancer cell lines after 3 days of culture; format: functional; outline: as §1
[38] = test system: A549; test: Concentration required for 50% growth inhibition of human A549 cancer cell lines after 3 days of culture; format: functional, cell-based; settings: A549, 72 h; outline: as §3
[39] = In vitro cytotoxic activity against human HT144 cancer cell lines after 3 days of culture; format: functional; outline: as §1
[40] = test system: HT1197; test: In vitro cytotoxic activity against human HT1197 cancer cell lines after 3 days of culture; format: functional; outline: as §1
[41] = test system: BT-20; test: In vitro cytotoxic activity against human BT-20 cancer cell lines after 3 days of culture; format: functional; outline: as §1
[42] = test system: BXPC-3; test: In vitro cytotoxic activity against human BxPC-3 cancer cell lines after 3 days of culture; format: functional; outline: as §1
[43] = test system: U373 MG; test: In vitro cytotoxic activity against human U-373MG cancer cell lines after 3 days of culture; format: functional, U-373MG ATCC; outline: as §2
[44] = target: Sodium/potassium-transporting ATPase subunit alpha-1 (Sus scrofa, UniProt P05024); test: In vitro inhibitory activity against porcine Na+/K+-ATPase
Outline: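 Porcine cerebral cortex Na+/K+-ATPase (3 × 10-3 units), preincubated 30 min at 37 °C in 30 mM Tris-HCl pH 7.4, 5 mM MgCl2 with inhibitor (1 to 50 000 nM). ADP formation coupled via pyruvate kinase/lactate dehydrogenase, excess phosphoenolpyruvate, to NADH oxidation.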

[45] = test system: CFPAC-1; test: In vitro cytotoxic activity against human CFPAC-1 cancer cell lines after 3 days of culture; format: functional; outline: as §1
[46] = In vitro cytotoxic activity against human Hs 766.T cancer cell lines after 3 days of culture; format: functional; outline: as §1
[47] = In vitro cytotoxic activity against human SCC-9 cancer cell lines after 3 days of culture; format: functional; outline: as §1
[48] = test system: H4; test: In vitro cytotoxic activity against human H4 cancer cell lines after 3 days of culture; format: functional; outline: as §1
[49] = test system: HT-1080; test: In vitro cytotoxic activity against human HT1080 cancer cell lines after 3 days of culture; format: functional; outline: as §1
[50] = test system: PC-3; test: In vitro cytotoxic activity against human PC-3 cancer cell lines after 3 days of culture; format: functional; outline: as §1
[51] = test system: 786-0; test: In vitro cytotoxic activity against human 786-O cancer cell lines after 3 days of culture; format: functional; outline: as §1
[52] = Concentration required for 50% growth inhibition of human Hs 683 cancer cell lines after 3 days of culture; format: functional, cell-based; settings: 72 h; outline: as §3
[53] = test system: MIA PaCa-2; test: In vitro cytotoxic activity against human MiaPaca-2 cancer cell lines after 3 days of culture; format: functional; outline: as §1
[54] = test system: MDA-MB-231; test: In vitro cytotoxic activity against human MDA-MB-231 cancer cell lines after 3 days of culture; format: functional; outline: as §1
[55] = test system: T47D; test: In vitro cytotoxic activity against human T-47D cancer cell lines after 3 days of culture; format: functional; outline: as §2
[56] = In vitro cytotoxic activity against human 769-P cancer cell lines after 3 days of culture; format: functional; outline: as §1
[57] = test system: DLD-1; test: In vitro cytotoxic activity against human DLD-1 cancer cell lines after 3 days of culture; format: functional; outline: as §1
[58] = test system: Hs-578T; test: In vitro cytotoxic activity against human Hs 578.T cancer cell lines after 3 days of culture; format: functional; outline: as §1
[59] = test system: U-87 MG; test: In vitro cytotoxic activity against human U87MG cancer cell lines after 3 days of culture; format: functional, U-87MG ATCC; outline: as §2
[60] = In vitro cytotoxic activity against human SW948 cancer cell lines after 3 days of culture; format: functional; outline: as §2
[61] = In vitro cytotoxic activity against human MCF7HTB-22 cancer cell lines after 3 days of culture; format: functional; outline: as §1
[62] = test system: LoVo; test: Concentration required for 50% growth inhibition of human LoVo cancer cell lines after 3 days of culture; format: functional, cell-based; settings: 72 h; outline: as §3

C[C@@H]1C[C@@]2(NC(=O)CS2)C2(O)O[C@@H]3C[C@@]4(CO)[C@@H](CC[C@@H]5[C@@H]4CC[C@]4(C)[C@@H](C6=CC(=O)OC6)CC[C@]54CO)C[C@H]3O[C@@H]2O1 (some centres undefined)
Log IC50 [1]: -8.3
Log IC50 [2]: -7.7
Log IC50 [3]: -8.6
Log IC50 [4]: -7
Log IC50 [5]: -9
Log IC50 [6]: -7.5
Log IC50 [7]: -8.3
Log IC50 [8]: -8.3
Log IC50 [9]: -7.5
Log IC50 [10]: -7.4
Log IC50 [11]: -8
Log IC50 [12]: -7.8
Log IC50 [13]: -8.2
Log IC50 [14]: -8.7
Log IC50 [15]: -8
Log IC50 [16]: -8.1
Log IC50 [17]: -8.1
Log IC50 [18]: -7.6
MTD [19]: 80 mg/kg
Log IC50 [20]: -8.6
Log IC50 [21]: -8.2
Log IC50 [22]: -7.4
Log IC50 [23]: -8.2
Log IC50 [24]: -8.3
Log IC50 [25]: -7.7
Log IC50 [26]: -6.4
IC50 [27]: 24 nM
Log IC50 [28]: -7.8
Log IC50 [29]: -7.6
Log IC50 [30]: -7.4
Log IC50 [31]: -8.7
Log IC50 [32]: -8.2
Log IC50 [33]: -8.1
Log IC50 [34]: -7.8
IC50 [35]: 9 nM
Log IC50 [36]: -8.6
Log IC50 [37]: -8.1
IC50 [38]: 8 nM
Log IC50 [39]: -7.6
Log IC50 [40]: -7.1
Log IC50 [41]: -8.3
Log IC50 [42]: -7.7
Log IC50 [43]: -8.1
IC50 [44]: 75 nM
Log IC50 [45]: -7.2
Log IC50 [46]: -7.4
Log IC50 [47]: -7.4
Log IC50 [48]: -7.5
Log IC50 [49]: -7.4
Log IC50 [50]: -8.1
Log IC50 [51]: -8.5
IC50 [52]: 3 nM
Log IC50 [53]: -7.5
Log IC50 [54]: -8
Log IC50 [55]: -8.4
Log IC50 [56]: -8.3
Log IC50 [57]: -7.4
Log IC50 [58]: -8.7
Log IC50 [59]: -8.6
Log IC50 [60]: -7.4
Log IC50 [61]: -8.4
IC50 [62]: 10 nM

C[C@@H]1C[C@@]2(N=C(N)CS2)C2(O[Si](C)(C)C)O[C@@H]3C[C@@]4(CO[Si](C)(C)C)[C@@H](CC[C@@H]5[C@@H]4CC[C@]4(C)[C@@H](C6=CC(=O)OC6)CC[C@]54CO[Si](C)(C)C)C[C@H]3O[C@@H]2O1 (some centres undefined)
MTD [19]: >160 mg/kg
IC50 [27]: > 10000 nM
IC50 [35]: > 10000 nM
IC50 [38]: > 10000 nM
IC50 [44]: > 50000 nM
IC50 [52]: > 10000 nM
IC50 [62]: > 10000 nM
